Experimental data of several laboratories.
Protocols differ between the studies behind these lines.
Method: competition with immobilised ligand
RPS6KA4 C-terminal kinase domain: Ribosomal protein S6 kinase alpha-4, C-terminal kinase domain (RPS6KA4, Homo sapiens, UniProt O75676)
RPS6KA4 N-terminal kinase domain: Ribosomal protein S6 kinase alpha-4, N-terminal kinase domain (RPS6KA4, Homo sapiens, UniProt O75676)

SMILES	target	effect on	concentration	remaining binding [%]
C[C@@H]1CCN(c2nccc(-c3cnn4ncccc34)n2)C1	RPS6KA4 C-terminal kinase domain	binding	1 µM	58
O=C(c1ccc(Nc2ncc(Cl)c(-c3cc4ccccc4s3)n2)cc1)N1CCC(N2CCCC2)CC1	RPS6KA4 N-terminal kinase domain	binding	1 µM	100
Nc1ncc2c(n1)-c1c([nH]c3ccc(C#CC4CC4)cc13)CCCC2	RPS6KA4 C-terminal kinase domain	binding	1 µM	93
CS(=O)(=O)NCC[C@H](NC(=O)c1cncc2c1cnn2-c1ccc(F)cc1)c1ccnc(S(C)(=O)=O)c1	RPS6KA4 N-terminal kinase domain	cell-free assay	1 µM	85
CCN1CCN(Cc2ccc(C(=O)Nc3ccc(C)c(Oc4ccc5c(c4)CC(=O)N5)c3)cc2C(F)(F)F)CC1	RPS6KA4 C-terminal kinase domain	binding	1 µM	100
O=C(Nc1cccnn1)N1CC(C/C=C/c2cncc(Oc3ccc(C(F)(F)F)cn3)n2)C1	RPS6KA4 N-terminal kinase domain	cell-free assay	1 µM	100
O=C(NCCCN1CCOCC1)c1ccc(Nc2nccc(-c3cc4ccccc4s3)n2)cc1	RPS6KA4 C-terminal kinase domain	binding	1 µM	19
C=CC(=O)N1CCC(C(=O)NCC(=O)N2CCN(c3nc(-c4cnc(N)nc4C(F)F)nc(N4CCOCC4)n3)CC2)CC1	RPS6KA4 N-terminal kinase domain	binding	1 µM	82
c1cncc(-c2cccc(Nc3nccc(NC4CCCCC4)n3)c2)c1	RPS6KA4 C-terminal kinase domain	binding	10 µM	100
O=C(O)[C@H]1[C@H](Cn2nnc3ccccc3c2=O)CC[C@@H]1C(=O)c1ccc(OCCC2CCOCC2)cc1	RPS6KA4 N-terminal kinase domain	cell-free assay	1 µM	100
O=C(c1ccc(Nc2ncc(Cl)c(-c3ccc(Cl)s3)n2)cc1)N1CCC(N2CCCC2)CC1	RPS6KA4 N-terminal kinase domain	binding	1 µM	100
COc1cnc(Nc2cccc(S(N)(=O)=O)c2)nc1N1CCN(c2ccccc2)C(=O)C1	RPS6KA4 N-terminal kinase domain	binding	1 µM	100
O=C(N1CCS(=O)(=O)CC1)N1C[C@H](c2ccc(OC(F)(F)F)cc2)C[C@H](c2nc(C3CC3)no2)C1	RPS6KA4 N-terminal kinase domain	cell-free assay	1 µM	100
C[C@@H](c1ccc(-n2cnc3c(N)ncnc32)cc1)N1CCc2nn(C)c(Cc3ccccc3)c2C1=O	RPS6KA4 N-terminal kinase domain	binding	0.1 µM	84
Cc1cnc(Nc2ccc(C(=O)N3CCC(N4CCCC4)CC3)cc2)nc1-c1cc2ccccc2s1	RPS6KA4 N-terminal kinase domain	binding	1 µM	100
O=C(Nc1c[nH]nc1C(=O)NC1CCNCC1)c1cc(F)cc(F)c1	RPS6KA4 C-terminal kinase domain	binding	1 µM	34
COc1ccnn2ncc(-c3ccnc(N(C)C)n3)c12	RPS6KA4 N-terminal kinase domain	binding	1 µM	97

SMILES	target	effect on	concentration	remaining binding [%]
COc1ncc2cc3ccccc3nc2c1C#N	RPS6KA4 C-terminal kinase domain	cell-free assay	5 µM	58
O=C(NCC1CCOCC1)c1n[nH]cc1NC(=O)c1c(F)cccc1F	RPS6KA4 C-terminal kinase domain	binding	1 µM	29
CSc1cccnc1N1CCN(Cc2nc3ccccc3[nH]2)CC1	RPS6KA4 N-terminal kinase domain	cell-free assay	1 µM	94
F[C@@H]1CCN(c2nccc(-c3cnn4ncccc34)n2)C1	RPS6KA4 N-terminal kinase domain	binding	1 µM	90
O=C(NCc1ncc(C(F)(F)F)cc1Cl)c1ccc2c(c1)C1(CCS(=O)(=O)CC1)[C@@H](C1CC1)N2S(=O)(=O)c1ccc(F)cc1	RPS6KA4 C-terminal kinase domain	cell-free assay	1 µM	84
N[C@@H]1CCN(c2nccc(-c3cnn4ncccc34)n2)C1	RPS6KA4 C-terminal kinase domain	binding	1 µM	100
FC(F)(F)Oc1cccc(-c2cnc3ccc(-c4ccncc4)nn23)c1	RPS6KA4 C-terminal kinase domain	binding	5 µM	87
CNC(=O)[C@@H]1CC[C@@H](n2c(-c3ccc4cnccc4c3)nc3ccc(C(=O)NCc4cccc(C(N)=O)c4)cc32)C1	RPS6KA4 N-terminal kinase domain	binding	1 µM	100
O=C(c1ccc(Nc2nccc(-c3cc4ccccc4s3)n2)cc1)N1CCC(N2CCCC2)CC1	RPS6KA4 N-terminal kinase domain	binding	1 µM	100
Cc1c(NC(=O)c2cc(C(N)=O)nc3cc(F)ccc23)c(C(F)(F)F)nn1Cc1ccc(C#N)cc1	RPS6KA4 C-terminal kinase domain	cell-free assay	1 µM	85
c1cnn2ncc(-c3ccnc(N4CCC45COC5)n3)c2c1	RPS6KA4 N-terminal kinase domain	binding	1 µM	91
O=C(NCCCN1CCOCC1)c1ccc(Nc2ncc(Cl)c(-c3ccc(Cl)s3)n2)cc1	RPS6KA4 N-terminal kinase domain	binding	1 µM	100
Cc1cnn2ncc(-c3ccnc(N(C)C)n3)c2c1	RPS6KA4 C-terminal kinase domain	binding	1 µM	62
COc1cnc(Nc2cccc(S(N)(=O)=O)c2)nc1N1CCN(c2ccccc2)CC1	RPS6KA4 C-terminal kinase domain	binding	1 µM	89
O=C(NCCCC1CCCCC1)c1ccc(CNC(=O)c2cnn(-c3ccccc3)c2C(F)(F)F)cc1	RPS6KA4 C-terminal kinase domain	cell-free assay	0.1 µM	90
CN(CCCC(F)(F)F)c1nccc(-c2cnn3ncccc23)n1	RPS6KA4 N-terminal kinase domain	binding	1 µM	100
